This is an account of results in ChEMBL document CHEMBL3526062, “Role of human UDP-glucuronosyltransferases in the biotransformation of the triazoloacridinone and imidazoacridinone antitumor agents C-1305 and C-1311: highly selective substrates for UGT1A10” (Drug Metab Dispos, 2012).

Data set [1] is described as follows: Drug metabolism in human intestinal microsomes assessed as glucuronidation activity at 0.2 mM for 60 mins by ESI-MS analysis in presence of 3 mM UDP-GlcUA. It counts as ADME, Intestine, Microsome. To be noted: 1 h, 200 µM. Put shortly: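 Single-donor liver or intestinal microsomes (20 μg total protein) incubated with 0.2 mM substrate and 3 mM UDP-GlcUA for 60 min at 37°C in Tris-HCl pH 7.4, MgCl2, saccharolactone, 2% DMSO. Ethanol stop, centrifuged, HPLC analysis; triplicates.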

Data set [2] can be described thus: Drug metabolism in human intestinal microsomes assessed as glucuronidation after 60 mins by Michaelis-Menten equation in presence of 3 mM UDP-GlcUA. It counts as ADME, Intestine, Microsome. Put shortly:
(§1)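 Recombinant UGT membrane protein (5 μg; His-tagged UGT1A levels normalized by anti-His Western blot) or single-donor microsomes (20 μg) incubated with substrate 5–1000 μM and 3 mM UDP-GlcUA in […] pH 7.4, 5 mM MgCl2, 5 mM saccharolactone, 2% DMSO, 60 min, 37°C. Ethanol stop, centrifuged, HPLC-UV. Initial velocities fitted to Michaelis-Menten, Hill or substrate-inhibition models; three determinations.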

A short description of data set [3]: Drug metabolism in human small intestine microsomes assessed as glucuronidation activity at 0.1 mM for 60 mins in presence of 3 mM UDP-GlcUA. It counts as ADME. The settings on record: 1 h, 100 µM. In a few lines: (§2)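 Microsomes from single donors (20 μg protein) incubated with 0.1 mM substrate and 3 mM UDP-GlcUA for 60 min at 37°C in Tris-HCl pH 7.4 buffer with 5 mM MgCl2, 5 mM saccharolactone and 2% DMSO. Glucuronide measured by HPLC; donor data summarized as box-and-whisker plots.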

A short description of data set [4]: Drug metabolism in human duodenum microsomes assessed as glucuronidation activity at 0.1 mM for 60 mins in presence of 3 mM UDP-GlcUA. It counts as ADME, microsome. The settings on record: 1 h, 100 µM. In a few lines: as §2
A short description of data set [5]: Drug metabolism in human colon microsomes assessed as glucuronidation activity at 0.1 mM for 60 mins in presence of 3 mM UDP-GlcUA. Format: ADME, microsome. To be noted: 1 h, 100 µM. In a few lines: as §2
Data set [6] concerns the target T1, UDP-glucuronosyltransferase 1A9 (Homo sapiens, UniProt O60656).
T1 sequence (O60656 whole entry): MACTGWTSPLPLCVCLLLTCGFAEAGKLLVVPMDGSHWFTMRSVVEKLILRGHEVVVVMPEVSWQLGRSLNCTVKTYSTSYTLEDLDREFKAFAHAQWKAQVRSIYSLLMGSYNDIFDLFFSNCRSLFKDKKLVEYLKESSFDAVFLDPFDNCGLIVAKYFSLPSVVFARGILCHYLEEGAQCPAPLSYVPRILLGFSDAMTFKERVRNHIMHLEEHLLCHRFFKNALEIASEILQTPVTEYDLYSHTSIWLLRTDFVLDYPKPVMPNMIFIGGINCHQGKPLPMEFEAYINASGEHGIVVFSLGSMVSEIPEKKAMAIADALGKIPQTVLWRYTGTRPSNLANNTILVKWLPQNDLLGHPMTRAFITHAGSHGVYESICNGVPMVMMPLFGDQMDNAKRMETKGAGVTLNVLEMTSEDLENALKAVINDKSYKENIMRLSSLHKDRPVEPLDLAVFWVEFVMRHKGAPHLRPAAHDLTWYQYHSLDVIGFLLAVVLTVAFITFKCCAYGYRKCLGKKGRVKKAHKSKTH
In words: Activity of human recombinant UGT1A9 expressed in baculovirus-infected Sf9 cells assessed as glucuronidation activity per mg of protein at 100 to 200 uM after 60 mins in presence of 3 mM UDP-GlcUA. It counts as ADME. To be noted: sf9, 1 h. Put shortly:
(§3)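 Screening: 5 μg recombinant UGT protein (His-tag levels normalized) in Tris-HCl pH 7.4, 5 mM MgCl2, 5 mM saccharolactone, 2% DMSO to permeabilize membranes. Substrate at 100 or 200 μM, added in water. Started with 3 mM UDP-GlcUA, 60 min at 37°C, stopped with ethanol, then centrifuged. Glucuronide quantified by reversed-phase C18 HPLC against the substrate response; triplicates.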

In another data set the test system is Liver microsome. The experiment in a line: Drug metabolism in human liver microsomes assessed as glucuronidation per mg of protein after 60 mins by Michaelis-Menten equation in presence of 3 mM UDP-GlcUA. It counts as ADME. To be noted: 1 h. In a few lines: as §1
Data set [7] can be described thus: Drug metabolism in human intestinal microsomes assessed as glucuronidation per mg of protein after 60 mins by Michaelis-Menten equation in presence of 3 mM UDP-GlcUA. It counts as ADME, Intestine, Microsome. To be noted: 1 h. In a few lines: as §1
Data set [8] is described as follows: Drug metabolism in human jejunum microsomes assessed as glucuronidation activity at 0.1 mM for 60 mins in presence of 3 mM UDP-GlcUA. It counts as ADME. The settings on record: 1 h, 100 µM. Put shortly:
as §2

The nature of data set [9]: Drug metabolism in human ileum microsomes assessed as glucuronidation activity at 0.1 mM for 60 mins in presence of 3 mM UDP-GlcUA. Format: ADME. The settings on record: 1 h, 100 µM. Put shortly: as §2
Data set [10] has as its target T1, UDP-glucuronosyltransferase 1A9. In words: Inhibition of human recombinant UGT1A9 activity expressed in baculovirus-infected Sf9 cells. Format: ADME.
The target in data set [11] is T2, UDP-glucuronosyltransferase 1A8 (Homo sapiens, UniProt Q9HAW9).
T2 sequence (Q9HAW9 whole entry): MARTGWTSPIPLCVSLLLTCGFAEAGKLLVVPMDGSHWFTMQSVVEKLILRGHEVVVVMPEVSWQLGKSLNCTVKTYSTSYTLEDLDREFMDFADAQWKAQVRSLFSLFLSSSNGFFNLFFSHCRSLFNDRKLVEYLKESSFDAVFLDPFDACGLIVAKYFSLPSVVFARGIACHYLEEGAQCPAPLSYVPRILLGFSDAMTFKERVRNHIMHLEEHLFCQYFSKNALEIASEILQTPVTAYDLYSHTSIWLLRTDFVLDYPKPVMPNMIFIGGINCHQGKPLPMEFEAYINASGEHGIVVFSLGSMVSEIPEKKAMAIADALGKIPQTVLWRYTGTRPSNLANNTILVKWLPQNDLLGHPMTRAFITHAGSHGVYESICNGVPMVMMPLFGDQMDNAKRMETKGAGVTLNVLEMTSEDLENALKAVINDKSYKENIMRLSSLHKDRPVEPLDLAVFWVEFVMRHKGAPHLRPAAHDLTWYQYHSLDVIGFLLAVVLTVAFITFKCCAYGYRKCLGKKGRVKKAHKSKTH
In words: Activity of human recombinant UGT1A8 expressed in baculovirus-infected Sf9 cells assessed as glucuronidation activity per mg of protein at 100 to 200 uM after 60 mins in presence of 3 mM UDP-GlcUA. It counts as ADME. To be noted: sf9, 1 h. In a few lines: as §3

The structures appear in SMILES notation.

For the compound `CN(C)CCCNc1ccc2nnn3c4ccc(O)cc4c(=O)c1c23`, the Drug metabolism result in [1] is “metabolite_detected”; in [3], “metabolite_detected”; in [4], “metabolite_detected”; in data set [5], “metabolite_detected”; in data set [6], 0.2 nmol/min/mg; in data set [8], “metabolite_detected”. Moreover, the Drug metabolism result in data set [9] was “metabolite_detected”; in data set [11] it was 0.2 nmol/min/mg. Further, in data set [2], the Km at 1 h is 76.9 µM. Besides, the results for the Vmax (in the data set on Liver microsome; in data set [7]) were 0.386 nmol/min/mg and 0.413 nmol/min/mg, respectively. For the same compound, the Ki in data set [10] amounted to 1.65 mM.

Take `CCN(CC)CCNc1ccc2ncn3c4ccc(O)cc4c(=O)c1c23` [C-1311]: the Drug metabolism result in data set [1] was “metabolite_detected”; in data set [3], “metabolite_detected”; in data set [4], “metabolite_detected”; in [5] it was “metabolite_detected”; in [6], 0.2 nmol/min/mg; in data set [8], “metabolite_detected”. Besides, the results for the Drug metabolism entry in data set [9] and in data set [11] were “metabolite_detected” and 0.2 nmol/min/mg, respectively. Also, the Km at 1 h in data set [2] stood at 159 µM. In addition, the results for the Vmax (in the data set with Liver microsome; in data set [7]) were 0.156 nmol/min/mg and 0.823 nmol/min/mg, respectively. Also, the Ki in data set [10] was found to be 0.958 mM.
